The subject of experiment [1] is Mycobacterium tuberculosis. Kind of experiment: Antimycobacterial activity against PanC deficient Mycobacterium tuberculosis H37RvMA assessed as growth inhibition up to 2 mM after 7 to 14 days. It counts as functional. The method in brief: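 panC conditional knockdown (<5% wild-type PanC) grown to OD600 ~0.2 in 7H9 with Hyg 50 μg/mL, Km 25 μg/mL, Gm 5 μg/mL, diluted 500-fold. 2-fold serial dilutions from 4 mM starting concentration in 7H9 with half-strength antibiotics, with or without ATc (20 ng/mL) alone or ATc plus pantothenate (50 μg/mL). 37 °C, growth scored visually at 7, 10, 14 days.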

For experiment [2], the system named is Mycobacterium tuberculosis. Description: Antimycobacterial activity against wild type Mycobacterium tuberculosis H37RvMA assessed as growth inhibition up to 250 uM after 7 to 14 days. It counts as functional. The method in brief: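 H37RvMA grown in 7H9 to OD600 ~0.2, diluted 500-fold into wells holding 2-fold serial compound dilutions (starting concentration 4 mM) in 7H9. Incubated at 37 °C. Growth was read by eye on days 7, 10 and 14.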

Another experiment deals with T1, Pantothenate synthetase (Mycobacterium tuberculosis, UniProt P9WIL5).
T1 sequence (P9WIL5 whole entry): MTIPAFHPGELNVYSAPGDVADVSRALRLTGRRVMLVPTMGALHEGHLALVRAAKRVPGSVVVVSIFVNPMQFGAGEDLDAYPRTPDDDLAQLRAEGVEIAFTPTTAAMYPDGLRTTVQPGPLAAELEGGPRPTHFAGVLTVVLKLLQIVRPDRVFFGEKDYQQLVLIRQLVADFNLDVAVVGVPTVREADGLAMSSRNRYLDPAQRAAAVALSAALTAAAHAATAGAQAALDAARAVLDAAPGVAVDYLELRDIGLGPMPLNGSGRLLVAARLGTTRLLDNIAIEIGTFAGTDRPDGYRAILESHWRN
Description: Competitive inhibition of Mycobacterium tuberculosis recombinant PanC expressed in Escherichia coli BL21 (DE3) using pantoic acid and ATP as substrate by Michaelis-Menten equation analysis. The procedure, abridged:
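N-terminal His6 PanC (pET28b, BL21(DE3), Ni-NTA purified), 400 nM. Continuous MesG pyrophosphate-coupled assay with pyrophosphatase and purine nucleoside phosphorylase, A360, 25 °C. Buffer 100 mM HEPES pH 8.0, 10 mM MgCl2, up to 5% DMSO. Pantoic acid varied 50–300 μM at 2.6 mM ATP, 2.4 mM β-alanine, several fixed inhibitor levels, PanC-initiated. Initial rates fit to the competitive equation for Ki.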

SMILES strings stand for the structures. The source made the active and inactive calls. No cut-off for these calls is given here.

One may read the Ki as the dissociation constant of the complex between target and ligand, obtained from inhibition or displacement. As for `CC(C)(C)[C@@H](O)C(=O)NS(=O)(=O)OC[C@H]1O[C@@H](n2cnc3c(N)ncnc32)[C@@H](O)[C@@H]1O`, the “growth inhibition (GI)” value in experiment [1] and in experiment [2] was “inactive” throughout. Besides, the Ki on Pantothenate synthetase was found to be 1730 nM.

`CC(C)(CO)[C@@H](O)CNS(=O)(=O)NC[C@H]1O[C@@H](n2cnc3c(N)ncnc32)[C@H](O)[C@@H]1O`: the “growth inhibition (GI)” value in experiment [1] and in experiment [2] was “inactive” throughout. On Pantothenate synthetase, the Ki is 3470 nM.

Regarding `CC(C)(C)[C@@H](O)C(=O)NS(=O)(=O)OC[C@H]1O[C@@H](n2cnc3c(N)ncnc32)[C@H](F)[C@@H]1O`, the “growth inhibition (GI)” value in experiment [1] and in experiment [2] was “inactive” each time. The Ki at Pantothenate synthetase was 990 nM.

As to `CC(C)(C)[C@@H](O)C(=O)NS(=O)(=O)OC[C@H]1C[C@@H](n2cnc3c(N)ncnc32)[C@H](O)[C@@H]1O`, the “growth inhibition (GI)” value in experiment [1] and in experiment [2] was “inactive” each time. The Ki on Pantothenate synthetase turned out to be 870 nM.

As for `CC(C)(C)[C@@H](O)C(=O)NS(=O)(=O)OC[C@H]1O[C@@H](n2cnc3c(N)ncnc32)[C@H](O)[C@@H]1O`, the “growth inhibition (GI)” value in experiment [1] and in experiment [2] was “inactive” throughout. Moreover, the Ki at Pantothenate synthetase is 270 nM.

The values above are taken from ChEMBL document CHEMBL3112410, “Reaction intermediate analogues as bisubstrate inhibitors of pantothenate synthetase” (Bioorg Med Chem, 2014).
